Reference: ChEMBL document CHEMBL1148541, “Biological evaluation of 1-alkyl-3-phenylthioureas as orally active HDL-elevating agents” (Bioorg Med Chem Lett, 2006)
Each block holds one compound with its values, some of them ahead of it.

Assays:
Rattus norvegicus [1] = experiment: Triglyceride level in cholesterol-fed male rats at 55 mg/kg/day relative to control; type: functional
Summary of the method: (§1)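 Male Sprague–Dawley rats on a cholesterol diet, in groups of six, received the compound in the diet ad libitum for 8 days. Serum triglycerides are expressed as % change relative to untreated controls, with significance at p < 0.05 versus controls.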

Rattus norvegicus [2] = species: Rattus norvegicus; experiment: Increase in liver enzyme Alkaline phosphatase; type: functional; set-up: concentration or dose not given beside the values
Rattus norvegicus [3] = experiment: Increase of HDL level in cholesterol-fed male rats by ultracentrifugation method at 55 mg/kg/day relative to control; type: functional
Summary of the method: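 Cholesterol-fed male Sprague–Dawley rats, six per group, given drug in the diet ad libitum for 8 days. Serum lipoproteins separated by classical ultracentrifugation and HDL cholesterol measured by an enzymatic colorimetric method. Expressed as % change versus untreated controls, with significance set at p < 0.05.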

Rattus norvegicus [4] = species: Rattus norvegicus; experiment: Increase in liver enzyme Alanine aminotransferase; type: functional
Rattus norvegicus [5] = species: Rattus norvegicus; experiment: Increase in liver enzyme Aspartate aminotransferase; type: functional; set-up: concentration or dose not given beside the values
Rattus norvegicus [6] = experiment: Increase of Apolipoprotein A-I level in cholesterol-fed male rats at 55 mg/kg/day relative to control; type: functional
Summary of the method: (§2)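 Drug mixed into diet, fed ad libitum for 8 days to groups of six male Sprague–Dawley rats on a cholesterol diet. Serum Apo A-I measured by SDS–polyacrylamide gel electrophoresis or by rat competition ELISA. Reported as % change versus untreated controls, with significance set at p < 0.05.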

Rattus norvegicus [7] = experiment: Increase of total cholesterol level in cholesterol-fed male rats at 55 mg/kg/day relative to control; type: functional
Summary of the method: (§3)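 Dietary (ad libitum) dosing of groups of six male Sprague–Dawley rats on a cholesterol diet for 8 days. Serum total cholesterol was quantitated enzymatically by a colorimetric method and expressed as % change relative to untreated controls, with significance at p < 0.05.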

Rattus norvegicus [8] = experiment: Weight gain in cholesterol-fed male rats at 55 mg/kg/day relative to control; type: functional
Summary of the method: (§4)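 Groups of six male Sprague–Dawley rats on a cholesterol diet received the compound in the diet, ad libitum, over 8 days. Body weight gain is reported as % change relative to untreated controls.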

Rattus norvegicus [9] = experiment: Increase of HDL level in cholesterol-fed male rats by FPLC method at 55 mg/kg/day relative to control; type: functional
Summary of the method: (§5)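 Groups of six male Sprague–Dawley rats on a cholesterol diet received drug in the diet, ad libitum, for 8 days. Serum lipoproteins separated by FPLC, adapted for robotic automation, and cholesterol quantitated enzymatically by colorimetry. HDL given as % change versus untreated controls, with significance set at p < 0.05.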

Rattus norvegicus [10] = experiment: Triglyceride level in cholesterol-fed male rats at 79 mg/kg/day relative to control; type: functional; summary of the method: as §1
Hamster [11] = experiment: Increase of HDL cholesterol in chow-fed hamster at 64 mg/kg/day; type: functional, Cricetulus griseus
Rhesus monkey = experiment: Increase of HDL cholesterol in chow-fed rhesus monkey at 12 mg/kg/day; type: functional, Macaca mulatta
Rattus norvegicus [12] = experiment: Increase of total cholesterol level in cholesterol-fed male rats at 79 mg/kg/day relative to control; type: functional; summary of the method: as §3
Canis familiaris = experiment: Increase of HDL cholesterol in normal-fed dog at 35 mg/kg/day; type: functional, Canis lupus familiaris
Rattus norvegicus [13] = experiment: Increase of HDL level in cholesterol-fed male rats by ultracentrifugation method at 79 mg/kg/day relative to control; type: functional
Summary of the method: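 Compound given in the diet, ad libitum, to groups of six male Sprague–Dawley rats on a cholesterol diet for 8 days. Serum lipoproteins were separated by classical ultracentrifugation, and HDL cholesterol was quantitated by an enzymatic colorimetric method. Results are reported as % change relative to untreated controls, with significance at p < 0.05 versus controls.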

[14] = target: T1, Peroxisome proliferator-activated receptor alpha (Rattus norvegicus, UniProt P37230); experiment: Activity against PPAR-alpha
T1 sequence (P37230 whole entry): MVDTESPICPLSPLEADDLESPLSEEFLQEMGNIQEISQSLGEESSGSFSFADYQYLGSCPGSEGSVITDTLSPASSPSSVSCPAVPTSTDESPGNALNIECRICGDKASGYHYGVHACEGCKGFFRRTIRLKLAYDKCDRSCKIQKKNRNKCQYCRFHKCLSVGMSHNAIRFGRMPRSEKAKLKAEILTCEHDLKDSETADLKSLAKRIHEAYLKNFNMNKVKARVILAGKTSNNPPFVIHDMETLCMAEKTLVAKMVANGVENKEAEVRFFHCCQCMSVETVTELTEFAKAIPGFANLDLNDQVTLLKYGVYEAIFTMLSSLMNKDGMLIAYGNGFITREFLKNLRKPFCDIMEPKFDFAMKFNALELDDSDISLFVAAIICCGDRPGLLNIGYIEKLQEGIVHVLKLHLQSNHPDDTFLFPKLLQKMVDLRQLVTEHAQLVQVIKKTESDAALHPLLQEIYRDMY

Cynomolgus monkey = experiment: Increase of HDL cholesterol in chow-fed cynomolgus monkey at 12 mg/kg/day; type: functional, Macaca fascicularis
Rattus norvegicus [15] = experiment: Weight gain in cholesterol-fed male rats at 79 mg/kg/day relative to control; type: functional; summary of the method: as §4
Rattus norvegicus [16] = experiment: Increase of Apolipoprotein A-I level in cholesterol-fed male rats at 79 mg/kg/day relative to control; type: functional; summary of the method: as §2
Rattus norvegicus [17] = experiment: Increase of HDL level in cholesterol-fed male rats by FPLC method at 79 mg/kg/day relative to control; type: functional; summary of the method: as §5
Hamster [18] = experiment: Increase of HDL cholesterol in normal-fed hamster at 52 mg/kg/day; type: functional, Cricetulus griseus
[19] = target: T2, Peroxisome proliferator-activated receptor delta (Homo sapiens, UniProt Q03181); experiment: Activity against PPAR-delta
T2 sequence (Q03181 whole entry): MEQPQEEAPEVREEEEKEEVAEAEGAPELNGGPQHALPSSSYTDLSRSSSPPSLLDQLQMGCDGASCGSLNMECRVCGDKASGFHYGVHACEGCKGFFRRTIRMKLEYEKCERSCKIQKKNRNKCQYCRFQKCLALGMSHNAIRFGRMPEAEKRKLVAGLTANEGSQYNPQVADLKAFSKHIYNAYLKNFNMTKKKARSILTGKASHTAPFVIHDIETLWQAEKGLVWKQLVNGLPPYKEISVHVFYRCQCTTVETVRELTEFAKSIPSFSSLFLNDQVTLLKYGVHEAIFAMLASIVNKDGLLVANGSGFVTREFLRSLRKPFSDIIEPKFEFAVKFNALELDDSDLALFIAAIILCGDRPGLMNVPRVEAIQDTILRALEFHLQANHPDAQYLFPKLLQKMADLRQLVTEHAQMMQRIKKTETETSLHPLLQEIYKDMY

Rattus norvegicus [20] = experiment: Increase of HDL cholesterol in normal-fed rat at 80 mg/kg/day; type: functional

SMILES: CCCC/N=C(\S)Nc1cc(Cl)ccc1C
Activity (Rattus norvegicus [1]): -44%
Activity (Rattus norvegicus [2]): 44%
Activity (Rattus norvegicus [3]): 100%
Activity (Rattus norvegicus [4]): 93%
Activity (Rattus norvegicus [5]): 79%
Activity (Rattus norvegicus [6]): 38%
Activity (Rattus norvegicus [7]): 39%
Activity (Rattus norvegicus [8]): -53%
Activity (Rattus norvegicus [9]): 203%

EC50 [14]: > 100 µM
EC50 [19]: > 100 µM
SMILES: Cc1ccc(Cl)cc1N/C(S)=N/CC(C)C
Activity (Rattus norvegicus [10]): -54%
Activity (Hamster [11]): 15%
Activity (Rhesus monkey): 75%
Activity (Rattus norvegicus [12]): -11%
Activity (Canis familiaris): 50%
Activity (Rattus norvegicus [13]): 104%
Activity (Cynomolgus monkey): 100%
Activity (Rattus norvegicus [15]): -12%
Activity (Rattus norvegicus [16]): 77%
Activity (Rattus norvegicus [17]): 260%
Activity (Hamster [18]): 44%
Activity (Rattus norvegicus [20]): 75%

SMILES: Cc1ccc(Cl)cc1/N=C(\S)NCCO
Activity (Rattus norvegicus [1]): -53%
Activity (Rattus norvegicus [3]): 75%
Activity (Rattus norvegicus [6]): 48%
Activity (Rattus norvegicus [7]): 39%
Activity (Rattus norvegicus [8]): -104%
Activity (Rattus norvegicus [9]): 241%
